Experimental data taken from ChEMBL document CHEMBL1157547, “Structural basis for selective inhibition of purine nucleoside phosphorylase from Schistosoma mansoni: kinetic and structural studies” (Bioorg Med Chem, 2010).

Tests used:
[1] = Selectivity ratio of IC50 for human purine nucleoside phosphorylase to IC50 for Schistosoma mansoni purine nucleoside phosphorylase
[2] = Inhibition of Schistosoma mansoni purine nucleoside phosphorylase
In short: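 Coupled spectrophotometric assay with 5 nM SmPNP (as monomer) in 50 mM potassium phosphate, pH 7.4, with 10 uM inosine and xanthine oxidase 40 milliunits/mL. Uric acid formation read at 293 nm, 25°C, in triplicate. IC50 obtained from rates at six or more inhibitor concentrations. Values are means of at least three independent experiments.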

[3] = biological target: T1, Purine nucleoside phosphorylase (Homo sapiens, UniProt P00491); test: Inhibition of human purine nucleoside phosphorylase
T1 sequence (P00491 whole entry): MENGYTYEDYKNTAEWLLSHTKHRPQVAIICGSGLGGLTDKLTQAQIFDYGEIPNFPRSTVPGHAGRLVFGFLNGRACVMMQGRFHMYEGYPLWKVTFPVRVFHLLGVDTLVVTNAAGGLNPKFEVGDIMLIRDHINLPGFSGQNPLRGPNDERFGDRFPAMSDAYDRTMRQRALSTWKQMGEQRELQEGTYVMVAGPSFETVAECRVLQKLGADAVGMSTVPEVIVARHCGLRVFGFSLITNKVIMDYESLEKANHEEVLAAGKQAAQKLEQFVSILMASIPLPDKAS

Row | SMILES | Ratio IC50 [1] | IC50 [2] [nM] | IC50 [3] [nM]
1 | Nc1nc2c(Cc3cccc(Cl)c3)c[nH]c2c(=O)[nH]1 | 0.1 | 500 | 50
2 | Nc1nc2c(Cc3ccccn3)c[nH]c2c(=O)[nH]1 | 0.003 | 7000 | 23
3 | Nc1nc2c(Cc3ccncc3)c[nH]c2c(=O)[nH]1 | 0.033 | 3000 | 100
4 | Nc1nc2c(ccn2[C@H]2O[C@@H](CO)[C@H](O)[C@@H]2O)c(=S)[nH]1 | 3.3 | 95000 | 315000
5 | CC(C)c1ccc(Cc2c[nH]c3c(=O)[nH]c(N)nc23)cc1 | 1.8 | 150 | 270
6 | Nc1nc2c(Cc3ccc(OCc4ccccc4)cc3)c[nH]c2c(=O)[nH]1 | 0.6 | 500 | 300
7 | Nc1nc2c(Cc3cccnc3)c[nH]c2c(=O)[nH]1 [PELDESINE] | 0.25 | 800 | 200
8 | Nc1nc2c(Cc3ccccc3)c[nH]c2c(=O)[nH]1 |  | 1400 | 
9 | Nc1ncnc2c1ccn2[C@H]1O[C@@H](CO)[C@H](O)[C@@H]1O | 1.5 | 200000 | 300000
10 | O=c1nc[nH]c2c([C@H]3O[C@@H](CO)[C@H](O)[C@@H]3O)[nH]nc12 | 6.4 | 47000 | 300000
